The target in data set [1] is Bromodomain-containing protein 4 (Homo sapiens, UniProt O60885). Put plainly: Inhibition of FAM-labeled ZBA248 binding to recombinant human BRD4 bromodomain 1 (44 to 168 residues) expressed in Rosetta2 Escherichia coli DE3 cells after 30 mins by fluorescence polarization assay. The procedure, abridged:
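Recombinant human BRD4 BD1 (residues 44−168) in a fluorescence polarization competitive binding assay, run as described in earlier work.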

For another data set, the system named is MOLM-13. Put plainly: Growth inhibition of human MOLM13 cells after 4 days by WST-8 assay. Format: functional, cell-based. The following applies: MOLM-13, 96 h. The procedure, abridged: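 Leukemia cells, used within 3 months of thaw, were seeded at 10 000 cells/well and exposed to serially diluted compound in culture medium for 4 days. WST-8 reagent was added at 10% (v/v) final for 1−3 h, and absorbance was read at 450 nm. Readings were normalized to DMSO-treated cells, and the IC50 was fitted by nonlinear regression.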

The subject of data set [2] is MDA-MB-231. Briefly: Growth inhibition of human MDA-MB-231 cells after 4 days by WST-8 assay. Format: functional, cell-based. The following applies: MDA-MB-231, 96 h. The procedure, abridged:
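Cells used within 3 months of thaw. Breast cancer cells seeded at 3000 cells/well, then serially diluted compound added, cultured 4 days. Growth read by WST-8 (10% v/v final, 1−3 h, 450 nm). Readings normalized to DMSO-treated cells. IC50 by nonlinear regression.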

Data set [3] in a line: Plasma concentration in SCID mouse xenografted with human MDA-MB-231 cells at 50 mg/kg administered via oral gavage measured after 6 hrs. Format: ADME, organism-based. The procedure, abridged: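 SCID mice carrying MDA-MB-231 tumors dosed orally at 50 mg/kg. Plasma drug level determined by LC-MS/MS (positive-ion MRM, C18 column, formic acid/acetonitrile gradient). Value is the mean from two mice per time point.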

A short description of data set [4]: Drug uptake in tumor of SCID mouse xenografted with human MDA-MB-231 cells at 50 mg/kg administered via oral gavage measured after 1 hr. Format: ADME, organism-based, Neoplasm. The note with it: read-out: Drug uptake. A digest of the protocol: (§1)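 Limited PK in SCID mice bearing MDA-MB-231 tumors, 50 mg/kg given by oral gavage. Plasma and tumor tissue drug levels measured at two time points per compound. Values are the mean of two mice/tumors per time point.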

Data set [5] in a line: Drug uptake in tumor of SCID mouse xenografted with human MDA-MB-231 cells at 50 mg/kg administered via oral gavage measured after 6 hrs. Format: ADME, organism-based, Neoplasm. The following applies: read-out: Drug uptake. A digest of the protocol: as §1
A short description of data set [6]: Plasma concentration in SCID mouse xenografted with human MDA-MB-231 cells at 50 mg/kg administered via oral gavage measured after 1 hr. Format: ADME, organism-based. A digest of the protocol:
as §1

Data set [7] can be described thus: Plasma concentration in SCID mouse xenografted with human MDA-MB-231 cells at 50 mg/kg administered via oral gavage measured after 0.5 hrs. Format: ADME, organism-based. A digest of the protocol:
as §1

The nature of data set [8]: Drug uptake in tumor of SCID mouse xenografted with human MDA-MB-231 cells at 50 mg/kg administered via oral gavage measured after 0.5 hrs. Format: ADME, organism-based, Neoplasm. The following applies: read-out: Drug uptake. A digest of the protocol:
as §1

For another data set, the system named is RS4-11. Put plainly: Antitumor activity against human RS4:11 cells xenografted in SCID mouse assessed as tumor growth inhibition at 50 mg/kg administered via oral gavage measured on day 35. Format: functional. The following applies: RS4-11, po, 840 h, read-out: TGI. A digest of the protocol:
(§2)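 Each SCID mouse received a single dorsal subcutaneous tumor of 5 × 10⁶ RS4;11 or MDA-MB-231 cells in 50% Matrigel. At about 100 mm3, mice were randomised to treatment or vehicle control groups. Dosing was by oral gavage at the stated schedules. Tumor volume was L × W²/2, and body weight was tracked. TGI versus vehicle at end of treatment was tested by unpaired two-tailed t-test.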

In data set [9] the test system is MDA-MB-231. Briefly: Antitumor activity against human MDA-MB-231 cells xenografted in SCID mouse assessed as tumor growth inhibition at 50 mg/kg administered via oral gavage measured on day 44. The following applies: MDA-MB-231, po, 1056 h, read-out: TGI. Format: functional. A digest of the protocol:
as §2

Each structure is given as a SMILES string.

On to `COc1cc2c(cc1-c1c(C)noc1C)[nH]c1nc(C)nc(Nc3cc(C)nn3C)c12`, for which the values for the IC50 (in [1]; with MOLM-13; in the data set on MDA-MB-231 [2]) were 9.4 nM, 10.3 nM and 55.1 nM, respectively. In addition, in [1], the Ki stood at 0.8 nM.
On to `COc1cc2c(cc1-c1c(C)noc1C)[nH]c1nc(C)nc(Nc3cc(C)nn3C(C)C)c12`, for which the Ki in data set [1] was found to be 0.5 nM. Also, the results for the IC50 in the data set on MOLM-13 and with MDA-MB-231 [2] were 5 nM and 29.6 nM, respectively.
For `COc1cc2c(cc1-c1c(C)noc1C)[nH]c1nc(C)nc(Nc3cc(C(C)(C)C)nn3C)c12`, the IC50 was 10.5 nM in [1], 23 nM in the data set on MOLM-13 and 23.5 nM with MDA-MB-231 [2]. In [1], the Ki is 1.2 nM. Besides, the concentration at 6 h in data set [3] came out at 458 ng/mL; in data set [5] it was 268 ng/g. The concentration at 1 h in data set [4] was determined as 305 ng/g; in data set [6], 923 ng/mL.
Consider `COc1cc2c(cc1-c1c(C)noc1C)[nH]c1nc(C)nc(Nc3cc(C(C)(C)C(F)(F)F)nn3C)c12`, for which the concentration for half-maximal inhibition (IC50) stood at 13.8 nM in [1], 75 nM in the data set with MOLM-13 and 164 nM in the data set on MDA-MB-231 [2]. Also, the Ki in data set [1] amounted to 2.4 nM.
In the case of `COc1cc2c(cc1-c1c(C)noc1C)[nH]c1nc(C)nc(Nc3nn(C)c4c(F)cccc34)c12`, in [1], the IC50 turned out to be 95.2 nM and the Ki was found to be 31 nM.
In the same order, the values of `COc1cc2c(cc1-c1c(C)noc1C)[nH]c1nc(C)nc(Nc3nn(C)c4cccnc34)c12` are 229 nM and 78 nM.
For the compound `COc1cc2c(cc1-c1c(C)noc1C)[nH]c1nc(C)nc(Nc3nn(C)c4ccc(F)cc34)c12`, the inhibitory constant (Ki) in data set [1] came to 16.7 nM.
Regarding `CCn1nc(C)cc1Nc1nc(C)nc2[nH]c3cc(-c4c(C)noc4C)c(OC)cc3c12`, the IC50 came out at 16.8 nM in [1], 15.4 nM in the data set with MOLM-13 and 26.3 nM with MDA-MB-231 [2]. Further, the Ki in data set [1] is 3.4 nM.
Consider `COc1cc2c(cc1-c1c(C)noc1C)[nH]c1nc(C)nc(Nc3cc(C)nn3C3CCC3)c12`, for which the IC50 came out at 14.3 nM in [1], 38.8 nM with MOLM-13 and 26 nM in the data set with MDA-MB-231 [2]. Further, the Ki in [1] stood at 2.6 nM.
With `COc1cc2c(cc1-c1c(C)noc1C)[nH]c1nc(C)nc(Nc3n[nH]c4ccccc34)c12`, in data set [1], the IC50 came to 11.8 nM and the inhibitory constant (Ki) turned out to be 1.7 nM.
`COc1cc2c(cc1-c1c(C)noc1C)[nH]c1nc(C)nc(Nc3nn(C)c4c3CCCC4)c12`: the inhibition constant Ki in data set [1] is < 1 nM. Besides, the IC50 came to 41.9 nM in the data set on MOLM-13 and 58.3 nM with MDA-MB-231 [2].
Regarding `COc1cc2c(cc1-c1c(C)noc1C)[nH]c1nc(C)nc(Nc3cc(C)nn3C(C)(C)C)c12`, the IC50 came out at 4.4 nM in [1], 10.6 nM in the data set on MOLM-13 and 13.9 nM in the data set on MDA-MB-231 [2]. In addition, in [1], the Ki was < 1 nM. Also, the concentration at 0.5 h was found to be 3680 ng/mL in data set [7] and 5230 ng/g in data set [8]. Further, the concentration at 6 h in [3] stood at 127 ng/mL; in data set [5], 621 ng/g.
In the case of `COc1ccc2c(Nc3nc(C)nc4[nH]c5cc(-c6c(C)noc6C)c(OC)cc5c34)nn(C)c2c1`, in [1], the IC50 was found to be 196 nM and the Ki came to 66.5 nM.
With `COc1cc2c(cc1-c1c(C)noc1C)[nH]c1nc(C)nc(Nc3cc(C(C)C)nn3C)c12`, in data set [1], the Ki is < 1 nM. Besides, the concentration at 6 h in data set [3] is 1870 ng/mL; in data set [5] it was 166 ng/g. Also, the values for the concentration at 1 h in [4] and in data set [6] were 736 ng/g and 6240 ng/mL, respectively. Further, the IC50 in the data set with MOLM-13 was 11.7 nM; with MDA-MB-231 [2], 26 nM.
Consider `COc1cc2c(cc1-c1c(C)noc1C)[nH]c1nc(C)nc(Nc3c4c(nn3C)CCCC4)c12`, for which the IC50 in [1] came out at 4.9 nM; in the data set on MOLM-13, 11.3 nM; in the data set with MDA-MB-231 [2], 17.5 nM. In addition, the Ki in data set [1] is < 1 nM. Besides, the figures for the concentration at 6 h in [3] and in data set [5] were 1150 ng/mL and 132 ng/g, respectively. Moreover, the results for the concentration at 1 h in data set [4] and in data set [6] were 466 ng/g and 2980 ng/mL, respectively.
Consider `COc1cc2c(cc1-c1c(C)noc1C)[nH]c1nc(C)nc(Nc3cc(C4CCC4)nn3C)c12`, for which the IC50 in data set [1] was found to be 12.8 nM; in the data set with MOLM-13, 26.6 nM; in the data set on MDA-MB-231 [2], 63.2 nM. In addition, in data set [1], the Ki came out at 2 nM.
With `COc1cc2c(cc1-c1c(C)noc1C)[nH]c1nc(C)nc(Nc3nn(C)c4cc(F)ccc34)c12`, in data set [1], the IC50 was 87.6 nM and the Ki is 28.4 nM.
The corresponding values for `COc1cc2c(cc1-c1c(C)noc1C)[nH]c1nc(C)nc(Nc3nn(CCO)c4ccccc34)c12` are 9.8 nM and 1 nM.
For `Cc1sc2c(c1C)C(c1ccc(Cl)cc1)=N[C@@H](CC(=O)Nc1ccc(O)cc1)c1nnc(C)n1-2` [BIRABRESIB], the figures for the inhibition in vivo at 50 mg/kg in the data set with RS4-11 and with MDA-MB-231 [9] were 33% and 21%, respectively.
In the case of `COc1cc2c(cc1-c1c(C)noc1C)[nH]c1nc(C)nc(Nc3nn(C)c4ccccc34)c12`, in data set [1], the IC50 came out at 9.1 nM and the Ki stood at 0.7 nM.
For `COc1cc2c(cc1-c1c(C)noc1C)[nH]c1nc(C)nc(Nc3nn(C)c4ccncc34)c12`, in data set [1], the IC50 is 228 nM and the Ki was found to be 77.9 nM.
As for `COc1cc2c(cc1-c1c(C)noc1C)[nH]c1nc(C)nc(Nc3cc(C(F)(F)F)nn3C)c12`, the values for the IC50 (in [1]; in the data set on MOLM-13; in the data set with MDA-MB-231 [2]) were 15.8 nM, 56 nM and 156 nM, respectively. The Ki in data set [1] was found to be 3.1 nM.
On to `COc1cc2c(cc1-c1c(C)noc1C)[nH]c1nc(C)nc(Nc3c4c(nn3C)CCC4)c12`, for which the IC50 in data set [1] was 5.5 nM; in the data set on MOLM-13, 5 nM; in the data set on MDA-MB-231 [2], 67 nM. Besides, the Ki in data set [1] is < 1 nM. In addition, the figures for the concentration at 6 h in data set [3] and in [5] were 1580 ng/mL and 600 ng/g, respectively. In addition, the concentration at 1 h was 1510 ng/g in [4] and 4880 ng/mL in data set [6].
As to `COc1cc2c(cc1-c1c(C)noc1C)[nH]c1nc(C)nc(Nc3nn(C)c4ncccc34)c12`, in [1], the IC50 was found to be 20.8 nM and the Ki was 4.9 nM.
Consider `COc1cc2c(cc1-c1c(C)noc1C)[nH]c1nc(C)nc(Nc3cc(C)n(C)n3)c12`, for which the IC50 turned out to be 24.9 nM in [1], 30.7 nM with MOLM-13 and 81.1 nM in the data set with MDA-MB-231 [2]. Further, the Ki in data set [1] came to 6.3 nM.
As for `COc1cc2c(cc1-c1c(C)noc1C)[nH]c1nc(C)nc(Nc3c(C)c(C4CC4)nn3C)c12`, the IC50 in [1] was 51.7 nM; in the data set on MOLM-13, 201 nM; with MDA-MB-231 [2] it was 319 nM. The Ki in data set [1] turned out to be 15.8 nM.
Regarding `COc1cc2c(cc1-c1c(C)noc1C)[nH]c1nc(C)nc(Nc3cc(C)nn3C3CCCC3)c12`, the IC50 in [1] was found to be 4 nM; in the data set on MOLM-13, 17.7 nM; in the data set with MDA-MB-231 [2], 25 nM. In data set [1], the Ki was < 1 nM.
Regarding `COc1cc2c(cc1-c1c(C)noc1C)[nH]c1nc(C)nc(Nc3nn(C)c4cccc(F)c34)c12`, in data set [1], the Ki stood at 21.5 nM.

Source of the values: ChEMBL document CHEMBL4145654, “Structure-Based Discovery of CF53 as a Potent and Orally Bioavailable Bromodomain and Extra-Terminal (BET) Bromodomain Inhibitor” (J Med Chem, 2018).
